{
  "source": "ChEMBL document CHEMBL4819003",
  "about": "“Optimization of novel oxidative DIMs as Nur77 modulators of the Nur77-Bcl-2 apoptotic pathway” (Eur J Med Chem, 2021)",
  "key": {"[1]": {"molecular_target": "T1, Nuclear receptor subfamily 4immunitygroup A member 1 (Homo sapiens, UniProt P22736)", "T1 sequence (P22736 whole entry)": "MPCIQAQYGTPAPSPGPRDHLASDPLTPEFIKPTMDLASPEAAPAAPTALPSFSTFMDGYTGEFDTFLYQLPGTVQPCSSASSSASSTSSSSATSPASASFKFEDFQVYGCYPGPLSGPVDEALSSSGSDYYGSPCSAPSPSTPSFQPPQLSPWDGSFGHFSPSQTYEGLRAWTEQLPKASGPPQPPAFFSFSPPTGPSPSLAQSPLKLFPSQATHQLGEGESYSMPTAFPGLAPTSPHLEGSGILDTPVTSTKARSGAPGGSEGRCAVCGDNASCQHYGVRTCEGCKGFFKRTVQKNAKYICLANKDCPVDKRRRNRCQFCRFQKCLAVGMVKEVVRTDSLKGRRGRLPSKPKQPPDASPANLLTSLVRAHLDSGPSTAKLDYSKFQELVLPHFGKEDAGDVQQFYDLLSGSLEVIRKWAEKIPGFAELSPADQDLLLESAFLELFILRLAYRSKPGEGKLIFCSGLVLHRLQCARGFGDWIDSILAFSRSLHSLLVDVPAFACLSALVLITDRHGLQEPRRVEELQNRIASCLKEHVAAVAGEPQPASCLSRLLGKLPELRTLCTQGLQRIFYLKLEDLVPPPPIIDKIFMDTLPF", "test": "Modulation of Myc-Nur77 (unknown origin) transfected in human HEK293T cells assessed as induction of Myc-Nur77 mitochondrial targeting by measuring increase in Myc-Nur77 accumulation in mitochondria at 0.5 uM measured after 2 hrs by western blot analysis", "details": "filed as modulator", "method_in_brief": "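HEK293T cells transfected with Myc-Nur77 were exposed to 0.5 μM compound for 2 h. Cells were homogenised in sucrose Buffer D; 500 g then 5000 g spins gave a mitochondrial pellet. Whole-cell and mitochondrial fractions were western blotted for Myc-Nur77, with PARP and Tom20 as fraction-purity markers.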"}, "MDA-MB-231": {"test_system": "MDA-MB-231", "test": "Induction of apoptosis in human MDA-MB-231 cells assessed as PARP cleavage at 0.5 uM measured after 6 hrs by western blot assay", "assay_type": "functional, cell-based", "method_in_brief": "(§1)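 Cells exposed to 0.5 µM for 6 h. Lysates resolved by SDS-PAGE and blotted to PVDF, blocked in 5% milk/TBST, probed with primary antibodies at 1:1000, ECL detection. Apoptosis scored as the densitometric ratio of cleaved PARP band to intact PARP band; mean ± SD, n = 3.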"}, "HCT-116": {"test_system": "HCT-116", "test": "Induction of apoptosis in human HCT-116 cells assessed as PARP cleavage at 0.5 uM measured after 6 hrs by western blot assay", "assay_type": "functional, cell-based", "method_in_brief": "as §1"}, "BT-549": {"test_system": "BT-549", "test": "Induction of apoptosis in human BT-549 cells assessed as PARP cleavage at 0.5 uM measured after 6 hrs by western blot assay", "assay_type": "functional, cell-based", "method_in_brief": "as §1"}, "SW-620": {"test_system": "SW-620", "test": "Induction of apoptosis in human SW-620 cells assessed as PARP cleavage at 0.5 uM measured after 6 hrs by western blot assay", "assay_type": "functional, cell-based", "method_in_brief": "as §1"}, "MEF [2]": {"test_system": "MEF", "test": "Induction of apoptosis in wild type mouse MEF cells assessed as PARP cleavage at 0.5 uM measured after 6 hrs by western blot assay", "assay_type": "functional, cell-based", "method_in_brief": "(§2)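 Wild-type, Nur77−/− or Bcl-2−/− mouse embryonic fibroblasts grown in DMEM with 10% FBS and treated with 0.5 µM for 6 h. PARP cleavage detected by western blot, primary antibodies at 1:1000, ECL.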"}, "[3]": {"molecular_target": "T1, Nuclear receptor subfamily 4immunitygroup A member 1", "test": "Modulation of Myc-Nur77-LBD (unknown origin) transfected in human HEK293T cells assessed as induction of Myc-Nur77 mitochondrial targeting by measuring increase in Myc-Nur77 accumulation in mitochondria at 0.5 uM measured after 2 hrs by Mito-tracker dye based confocal microscopy method", "details": "filed as modulator", "method_in_brief": "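HEK293T cells transfected with Myc-Nur77-LBD were given 0.5 μM compound for 2 h, stained with Mito-Tracker and immunostained. Nur77 mitochondrial localisation was visualised by confocal microscopy.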"}, "MEF [4]": {"test_system": "MEF", "test": "Induction of apoptosis in mouse MEF cells deficient in Bcl2 assessed as PARP cleavage at 0.5 uM measured after 6 hrs by Western blot assay", "assay_type": "functional, cell-based", "method_in_brief": "as §2"}, "Mus musculus": {"test_system": "Mus musculus", "test": "Antitumour activity against FVB/N mammary tumor MMTV-PyMT mouse model assessed as inhibition of tumour growth at 3 mg/kg, po administered daily for 14 days", "assay_type": "functional, organism-based", "details": "time 14.0 day", "method_in_brief": "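Female MMTV-PyMT transgenic mice (FVB/N background), 12 weeks old, randomized n = 6 per group; daily oral gavage 3 mg/kg for 14 days. Dosing solution: DMSO stock diluted in normal saline with 5.0% (V/V) Tween-80 to 3 mg/mL. Tumours weighed at end; mean ± SD, Student's t-test versus untreated controls.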"}},
  "note": "Calls of active or inactive are those of the source. No cut-off for these calls is given here.",
  "data": [
    {"compound": "FC(F)(F)c1ccc([C+](c2c[nH]c3ccccc23)c2c[nH]c3ccccc23)cc1", "values": [
      {"measurement": "Activity", "setting": "[1]", "result": "Active"},
      {"measurement": "Activity", "setting": "MDA-MB-231", "result": "Active"},
      {"measurement": "Activity", "setting": "HCT-116", "result": "Active"},
      {"measurement": "Activity", "setting": "BT-549", "result": "Active"},
      {"measurement": "Activity", "setting": "SW-620", "result": "Active"},
      {"measurement": "Activity", "setting": "MEF [2]", "result": "Active"},
      {"measurement": "Activity", "setting": "[3]", "result": "Active"},
      {"measurement": "Activity", "setting": "MEF [4]", "result": "inactive"},
      {"measurement": "Activity", "setting": "Mus musculus", "result": "Active"}
    ]}
  ]
}
